# ChEMBL document CHEMBL1126221, “Antimitotic agents: structure-activity studies with some pyridine derivatives” (J Med Chem, 1992)
# Tests used:
# P388 [1] = experiment: Compound was evaluated for antitumor activity against mice implanted with lymphatic leukemia P388 cells (10e6 tumor cells) after intraperitoneal administration of 5 mg/kg per injection (1-5 days); assay type: functional; details: Mus musculus, P388, ip
# Procedure, shortened: (§1)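 Mice implanted ip with 10⁶ lymphocytic leukemia P388 cells; drug given ip on days 1-5. Read-out is % increase in life span (% ILS) versus untreated controls, reported at the highest nontoxic dose tested.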
# L1210 [2] = experiment: Concentration required to inhibit proliferation of cultured lymphoid leukemia L1210 cells to 50% growth over 48 hours; assay type: functional, cell-based; details: Mus musculus, L1210, 48 h
# Procedure, shortened: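 Cultured lymphoid leukemia L1210 cells were exposed to agent for 48 h. IC50 is the micromolar concentration that holds proliferation to 50% growth.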
# P388 [3] = experiment: Compound was evaluated for antitumor activity against mice implanted with lymphatic leukemia P388 cells (10e6 tumor cells) after intraperitoneal administration of 50 mg/kg per injection (1-5 days); assay type: functional; details: Mus musculus, P388, ip; procedure, shortened: as §1
# L1210 [4] = experiment: Effect on the mitosis of cultured L1210 cells measured in metaphase at 12 hours and 100 uM concentration; assay type: functional, Mus musculus
# Procedure, shortened: (§2)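 Cultured L1210 cells were exposed for 12 h to 0, 3, 10, 30, 50 or 100 μM agent. Read-out was the percentage of cells in metaphase.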
# L1210 [5] = experiment: Effect on the mitosis of cultured L1210 cells measured in metaphase at 12 hours and 30 uM concentration; assay type: functional, Mus musculus; procedure, shortened: as §2
# P388 [6] = experiment: Compound was evaluated for antitumor activity against mice implanted with lymphatic leukemia P388 cells (10e6 tumor cells) after intraperitoneal administration of 100 mg/kg per injection (1-5 days); assay type: functional; details: Mus musculus, P388, ip; procedure, shortened: as §1
# L1210 [7] = experiment: Effect on the mitosis of cultured L1210 cells measured in metaphase at 12 hours and 3 uM concentration; assay type: functional, Mus musculus; procedure, shortened: as §2
# L1210 [8] = experiment: Effect on the mitosis of cultured L1210 cells measured in metaphase at 12 hours and 50 uM concentration; assay type: functional, Mus musculus; procedure, shortened: as §2
# L1210 [9] = experiment: Effect on the mitosis of cultured L1210 cells measured in metaphase at 12 hours and 10 uM concentration; assay type: functional, Mus musculus; procedure, shortened: as §2
# L1210 [10] = experiment: Effect on the mitosis of cultured L1210 cells measured in metaphase at 12 hours and 0 uM concentration; assay type: functional, Mus musculus; procedure, shortened: as §2
# L1210 [11] = experiment: Compound was evaluated for antitumor activity against mice implanted with lymphatic leukemia L1210 cells (10e6 tumor cells) after intraperitoneal administration of 200 mg/kg per injection (1-15 days); details: Mus musculus, L1210, ip
# HEp-2 = experiment: Compound's concentration required to inhibit proliferation of cultured HEP-2 cells to 50% growth during 48 hours.; assay type: functional, cell-based; details: Homo sapiens, HEp-2, 48 h
# P388 [12] = experiment: Compound was evaluated for antitumor activity against mice implanted with lymphatic leukemia P388 cells (10e6 tumor cells) after intraperitoneal administration of 2 mg/kg per injection (1-5 days); assay type: functional; details: Mus musculus, P388, ip; procedure, shortened: as §1
# P388 [13] = experiment: Compound was evaluated for antitumor activity against mice implanted with lymphatic leukemia P388 cells (10e6 tumor cells) after intraperitoneal administration of 300 mg/kg per injection (1-5 days); assay type: functional; details: Mus musculus, P388, ip; procedure, shortened: as §1
# [14] = Compound's concentration required to inhibit proliferation of cultured KB cells to 50% growth during 48 hours.; assay type: functional, cell-based; details: Homo sapiens
# P388 [15] = experiment: Compound was evaluated for antitumor activity against mice implanted with lymphatic leukemia P388 cells (10e6 tumor cells) after intraperitoneal administration of 100 mg/kg per injection; assay type: functional; details: Mus musculus, P388, ip
compound,measurement,setting,value
CCOC(=O)Nc1cc(NC(C)/C(=N/O)c2ccc(O)cc2)c([N+](=O)[O-])c(N)n1 (centres undefined),ILS at 5 mg/kg,P388 [1],57%
same,IC50,L1210 [2],18 µM
CCOC(=O)Nc1cc(N[C@@H](C)[C@H](O)c2ccccc2)c(N)c(N)n1,ILS at 50 mg/kg,P388 [3],36%
same,IC50,L1210 [2],1.3 µM
CCOC(=O)Nc1cc(NC(C)/C(=N/O)c2cccc([N+](=O)[O-])c2)c([N+](=O)[O-])c(N)n1 (centres undefined),Cells in metaphase,L1210 [4],1%
same,Cells in metaphase,L1210 [5],2%
same,ILS at 100 mg/kg,P388 [6],25%
same,Cells in metaphase,L1210 [7],4%
same,Cells in metaphase,L1210 [8],6%
same,IC50,L1210 [2],32 µM
same,Cells in metaphase,L1210 [9],2%
same,Cells in metaphase,L1210 [10],2%
CCOC(=O)Nc1cc(NC(c2ccccc2)c2ccccc2)c(N)c(N)n1,ILS at 200 mg/kg,L1210 [11],0%
same,IC50,HEp-2,260 nM
CC[C@]1(O)C[C@H]2CN(CCc3c([nH]c4ccccc34)[C@@](C(=O)OC)(c3cc4c(cc3OC)N(C=O)[C@H]3[C@@](O)(C(=O)OC)[C@H](OC(C)=O)[C@]5(CC)C=CCN6CC[C@]43[C@@H]65)C2)C1 [VINCRISTINE],ILS at 2 mg/kg,P388 [12],85%
CCOC(=O)Nc1cc(NC(C)C(=O)c2ccccc2)c([N+](=O)[O-])c(N)n1 (centres undefined),ILS at 300 mg/kg,P388 [13],2%
same,IC50,L1210 [2],37 µM
CCOC(=O)Nc1cc(N)c(N)c(N)n1,IC50,[14],10 µM
same,ILS at 100 mg/kg,P388 [15],0%
